Measured values from ChEMBL document CHEMBL4028903 (J Med Chem, 2017).
Activity calls are given as the source filed them. The rule behind the calls is not given here.

Legend:
[1] = Dissociation constant, pKa of compound; type: physicochemical
[2] = Clearance in rat at 3 mg/kg, iv by LC-MS/MS analysis; type: ADME, organism-based; settings: in vivo
In short: (§1)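 Rats were dosed IV as a solution in 75% PEG300:25% D5W, or orally as a suspension in 0.5% methylcellulose, 0.5% Tween80 and 99% water.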

[3] = Volume of distribution at steady state in rat at 3 mg/kg, iv by LC-MS/MS analysis; type: ADME, organism-based; settings: in vivo, read-out: Vdss; in short: as §1
[4] = Cmax in rat at 10 mg/kg, po administered via gavage by LC-MS/MS analysis; type: ADME, organism-based; parameters: dose 10 mg/kg, route oral; settings: in vivo; in short: as §1
[5] = Oral bioavailability in rat at 10 mg/kg administered via gavage by LC-MS/MS analysis; type: ADME, organism-based; settings: in vivo; in short: as §1
Rattus norvegicus [6] = experiment: In vivo agonist activity at FXR in po dosed Sprague-Dawley rat assessed as induction of BSEP mRNA level in liver administered as single dose after 7 hrs post dose by qPCR analysis; type: functional, organism-based
Rattus norvegicus [7] = experiment: In vivo agonist activity at FXR in po dosed Sprague-Dawley rat assessed as induction of SHP mRNA level in liver administered as single dose after 7 hrs post dose by qPCR analysis; type: functional, organism-based
Rattus norvegicus [8] = experiment: In vivo agonist activity at FXR in Sprague-Dawley rat assessed as induction of SHP mRNA level in liver at 0.3 mg/kg, po qd for 14 days measured 7 hrs post last dose on day 14 by qPCR analysis; type: functional, organism-based
Rattus norvegicus [9] = experiment: In vivo agonist activity at FXR in Sprague-Dawley rat assessed as induction of BSEP mRNA level in liver at 0.003 mg/kg, po qd for 14 days measured 7 hrs post last dose on day 14 by qPCR analysis; type: functional, organism-based
Rattus norvegicus [10] = experiment: In vivo agonist activity at FXR in Sprague-Dawley rat assessed as induction of BSEP mRNA level in liver at >0.1 mg/kg, po qd for 14 days measured 7 hrs post last dose on day 14 by qPCR analysis; type: functional, organism-based
Rattus norvegicus [11] = experiment: In vivo agonist activity at FXR in Sprague-Dawley rat assessed as downregulation of CYP8B1 mRNA level in liver at 0.003 mg/kg, po qd for 14 days measured 7 hrs post last dose on day 14 by qPCR analysis; type: functional, organism-based
Rattus norvegicus [12] = experiment: In vivo agonist activity at FXR in po dosed Sprague-Dawley rat assessed as induction of SHP mRNA level in liver administered once daily for 14 days measured 7 hrs post last dose on day 14 by qPCR analysis; type: functional
[13] = Drug uptake in Sprague-Dawley rat liver at 0.1 mg/kg, po qd administered via gavage measured 1 hr post last dose on day 14 by LC-MS/MS analysis; type: ADME, organism-based; settings: read-out: Drug uptake
In short: (§2)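 Drug concentration in liver was quantified from tissue homogenates, so these are total levels. Unbound liver concentration was not determined.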

[14] = Drug uptake in Sprague-Dawley rat plasma at 0.03 mg/kg, po qd administered via gavage measured 1 hr post last dose on day 14 by LC-MS/MS analysis; type: ADME, organism-based
[15] = Drug uptake in Sprague-Dawley rat liver at 0.01 mg/kg, po qd administered via gavage measured 7 hrs post last dose on day 14 by LC-MS/MS analysis; type: ADME, organism-based; settings: read-out: Drug uptake; in short: as §2
[16] = Drug uptake in Sprague-Dawley rat plasma at 0.01 mg/kg, po qd administered via gavage measured 7 hrs post last dose on day 14 by LC-MS/MS analysis; type: ADME, organism-based
[17] = Drug uptake in Sprague-Dawley rat plasma at 0.003 mg/kg, po qd administered via gavage measured 7 hrs post last dose on day 14 by LC-MS/MS analysis; type: ADME, organism-based
[18] = Drug uptake in Sprague-Dawley rat plasma at 0.003 mg/kg, po qd administered via gavage measured 1 hr post last dose on day 14 by LC-MS/MS analysis; type: ADME, organism-based
Rattus norvegicus [19] = experiment: Dose normalized AUC (0 to 24 hrs) in Sprague-Dawley rat at 1 mg/kg, po qd administered via gavage measured on day 1 by LC-MS/MS analysis; type: ADME, organism-based; settings: in vivo
Rattus norvegicus [20] = experiment: Dose normalized AUC (0 to 24 hrs) in Sprague-Dawley rat at 0.1 mg/kg, po qd administered via gavage measured on day 11 by LC-MS/MS analysis; type: ADME, organism-based; settings: in vivo
Rattus norvegicus [21] = experiment: Dose normalized AUC (0 to 24 hrs) in Sprague-Dawley rat at 0.1 mg/kg, po qd administered via gavage measured on day 1 by LC-MS/MS analysis; type: ADME, organism-based; settings: in vivo
[22] = AUC (0 to 24 hrs) in Sprague-Dawley rat at 3 mg/kg, po qd administered via gavage measured on day 11 by LC-MS/MS analysis; type: ADME, organism-based; parameters: dose 3 mg/kg, time < 24 hr, route oral; settings: in vivo
[23] = AUC (0 to 24 hrs) in Sprague-Dawley rat at 0.03 mg/kg, po qd administered via gavage measured on day 1 by LC-MS/MS analysis; type: ADME, organism-based; parameters: time < 24 hr, dose 0.03 mg/kg, route oral; settings: in vivo
[24] = Cmax in Sprague-Dawley rat at 1 mg/kg, po qd administered via gavage measured on day 1 by LC-MS/MS analysis; type: ADME, organism-based; parameters: dose 1 mg/kg, route oral; settings: in vivo
[25] = Cmax in Sprague-Dawley rat at 0.3 mg/kg, po qd administered via gavage measured on day 11 by LC-MS/MS analysis; type: ADME, organism-based; parameters: dose 0.3 mg/kg, route oral; settings: in vivo
[26] = Cmax in Sprague-Dawley rat at 0.3 mg/kg, po qd administered via gavage measured on day 1 by LC-MS/MS analysis; type: ADME, organism-based; parameters: dose 0.3 mg/kg, route oral; settings: in vivo
[27] = Cmax in Sprague-Dawley rat at 0.01 mg/kg, po qd administered via gavage measured on day 1 by LC-MS/MS analysis; type: ADME, organism-based; parameters: dose 0.01 mg/kg, route oral; settings: in vivo
[28] = Volume of distribution at steady state in dog at 0.5 mg/kg, iv or 2 mg/kg, po administered via gavage by LC-MS/MS analysis; type: ADME, organism-based, Canis lupus familiaris; settings: in vivo, read-out: Vdss
In short: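 IV dosing used a solution in 75% PEG300:25% D5W for mouse and rat, and a solution in 20% PEG300, 5% solutol, 75% carbonate buffer pH 8 for dog. PO dosing used a suspension in 0.5% methylcellulose, 0.5% Tween80, 99% water for all three species.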

[29] = Half life in dog at 0.5 mg/kg, iv by LC-MS/MS analysis; type: ADME, organism-based, Canis lupus familiaris; settings: in vivo
In short: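 Single IV dose given as a solution. Mouse and rat received it in 75% PEG300:25% D5W. Dog received it in 20% PEG300, 5% solutol and 75% carbonate buffer pH = 8. Plasma was sampled for PK parameters.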

[30] = Protein binding in mouse plasma at 5 mg/kg, iv or 10 mg/kg, po administered via gavage by LC-MS/MS analysis; type: ADME, organism-based; settings: read-out: PPB
[31] = Protein binding in rat plasma at 3 mg/kg, iv or 1 mg/kg, po administered via gavage by LC-MS/MS analysis; type: ADME, organism-based; settings: read-out: PPB
[32] = Drug uptake in Sprague-Dawley rat liver at 1 mg/kg, po qd administered via gavage measured 7 hrs post last dose on day 14 by LC-MS/MS analysis; type: ADME, organism-based; settings: read-out: Drug uptake; in short: as §2
[33] = Drug uptake in Sprague-Dawley rat liver at 3 mg/kg, po qd administered via gavage measured 1 hr post last dose on day 14 by LC-MS/MS analysis; type: ADME, organism-based; settings: read-out: Drug uptake; in short: as §2
[34] = Drug uptake in Sprague-Dawley rat plasma at 3 mg/kg, po qd administered via gavage measured 7 hrs post last dose on day 14 by LC-MS/MS analysis; type: ADME, organism-based

O=C(O)c1cc(F)c2nc(N3C4CCC3CC(OCc3c(-c5ccccc5OC(F)(F)F)noc3C3CC3)C4)sc2c1 (centres undefined) showed a pKa [1] of 4, a clearance [2] of 9 to 9.3 mL/min/kg and a Vd [3] of 0.72 L/kg. For the same compound, the Cmax [4] was 2280 nM, the bioavailability [5] was 20% and the Activity (Rattus norvegicus [6]) was “Dose-dependent effect”. The Activity (Rattus norvegicus [7]) was “Dose-dependent effect”, the Activity (Rattus norvegicus [8]) was “Active” and the Activity (Rattus norvegicus [9]) was “Active”. For the same compound, the Activity (Rattus norvegicus [10]) was “Active”, the Activity (Rattus norvegicus [11]) was “Active” and the ED50 (Rattus norvegicus [12]) was 0.02 mg/kg. It also gave a concentration at 1 h [13] of 27.4 nM, a concentration at 1 h [14] of 1.29 nM and a concentration at 7 h [15] of 5.18 nM. For the same compound, the concentration at 7 h [16] was 0.31 nM, the concentration at 7 h [17] was 0.12 nM and the concentration at 1 h [18] was 0.2 nM. The AUC/dose (Rattus norvegicus [19]) was 461 nM·h, the AUC/dose (Rattus norvegicus [20]) was 796 nM·h and the AUC/dose (Rattus norvegicus [21]) was 410 nM·h. The AUC at 24 h [22] was 1.69 µM·h, the AUC(0-t) at 24 h [23] was 0.015 µM·h and the Cmax [24] was 39.3 nM. The Cmax [25] was 14.8 nM, the Cmax [26] was 13.5 nM and the Cmax [27] was 0.44 nM. It also gave a Vd [28] of 0.46 L/kg, a half-life [29] of 7.4 h and a fraction unbound [30] of 0.001. The fraction unbound [31] was 0.001, the concentration at 7 h [32] was 230 nM and the concentration at 1 h [33] was 872 nM. The concentration at 7 h [34] was 115 nM.
